Changes are numbered by the printed parent chain. Like-named read-outs stand apart in the source and are kept apart here. Each block holds one compound with its values, some of them ahead of it.
Key:
[1] = molecular target: T1, SULT2B1b S347D (Homo sapiens, UniProt O00204, S347D); assay: Initial-rate 1-HP sulfonation; conditions: for Ki: read-out: Ki 7-DH
T1 sequence (O00204 1-365 S347D): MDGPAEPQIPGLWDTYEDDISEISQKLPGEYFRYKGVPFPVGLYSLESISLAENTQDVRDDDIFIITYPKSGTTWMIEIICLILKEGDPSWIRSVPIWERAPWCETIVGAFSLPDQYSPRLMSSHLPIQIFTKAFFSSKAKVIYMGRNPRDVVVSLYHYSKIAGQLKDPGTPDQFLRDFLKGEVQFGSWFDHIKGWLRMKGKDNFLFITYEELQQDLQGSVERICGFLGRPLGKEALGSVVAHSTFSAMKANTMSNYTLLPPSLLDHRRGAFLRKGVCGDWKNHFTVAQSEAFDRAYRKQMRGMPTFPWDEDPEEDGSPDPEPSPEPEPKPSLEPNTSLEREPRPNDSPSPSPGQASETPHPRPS

[2] = system: SULT2B1b; conditions: cited from earlier work
[3] = system: Oc1ccc2ccc3cccc4ccc1c2c34; assay: Initial-rate parameters, non DTNB-reactive scaffold; type: biochemical, human; conditions: other: NR; saturating PAPS (300 μM); 25.0 °C
[4] = system: Oc1ccc2ccc3cccc4ccc1c2c34; assay: Initial-rate parameters, spin-labeled mutant 21; type: biochemical, human; conditions: other: spin label at 21; saturating PAPS (300 μM); 25.0 °C
[5] = system: Oc1ccc2ccc3cccc4ccc1c2c34; assay: purified protein, by the assay type; conditions: saturating PAPS (300 μM), (−) quercetin, pH 7.5, 25.0 °C
[6] = system: Oc1ccc2ccc3cccc4ccc1c2c34; assay: Initial-rate parameters, spin-labeled mutant 171; type: biochemical, human; conditions: other: spin label at 171; saturating PAPS (300 μM); 25.0 °C
[7] = system: Oc1ccc2ccc3cccc4ccc1c2c34; assay: Initial-rate parameters, spin-labeled mutant 247; type: biochemical, human; conditions: other: spin label at 247; saturating PAPS (300 μM); 25.0 °C
[8] = molecular target: T1, SULT2B1b S347D; assay: Equilibrium binding via intrinsic fluorescence
Method in brief: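 Intrinsic fluorescence titrations of purified His/GST/MBP-tag-cleaved enzyme, excitation 290 nm, in KPO4 (50 mM), pH 7.5, 25 ± 2 °C. […] Triplicate averaged data were fit to a single-site-per-monomer model.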

[9] = molecular target: T2, SULT2B1b, S347D, Y257A (Homo sapiens, UniProt O00204, S347D/Y257A); assay: Initial-rate parameters, direct-contact mutant Y257A; conditions: read-out: Km PAPS; Y257A; saturating 1-HP (100 μM); (−) quercetin
T2 sequence (O00204 1-365 Y257A/S347D): T1 sequence (O00204 1-365 S347D) with Y257A

[10] = molecular target: T3, SULT2B1b, S347D, W13A (Homo sapiens, UniProt O00204, S347D/W13A); assay: Initial-rate parameters, direct-contact mutant W13A; conditions: read-out: Km PAPS; W13A; saturating 1-HP (100 μM); (−) quercetin
T3 sequence (O00204 1-365 W13A/S347D): T1 sequence (O00204 1-365 S347D) with W13A

[11] = molecular target: T4, SULT2B1b, S347D, W98A (Homo sapiens, UniProt O00204, S347D/W98A); assay: Initial-rate parameters, direct-contact mutant W98A; conditions: read-out: Km PAPS; W98A; saturating 1-HP (100 μM); (−) quercetin
T4 sequence (O00204 1-365 W98A/S347D): T1 sequence (O00204 1-365 S347D) with W98A

[12] = molecular target: T1, SULT2B1b S347D; assay: Stopped-flow ligand-binding studies

inhibition of SULT2B1b turnover ([1]; concentrations as high as 10 μM): does not inhibit
Compound: CC(C)=CCC[C@@H](C)[C@H]1CC[C@H]2[C@@H]3CC=C4C[C@@H](O)CC[C@]4(C)[C@H]3CC[C@]12C [24-DH, 24-dehydrocholesterol]
SULT2B1b substrate [2]: neither of which is a SULT2B1b substrate

Compound: SULT2B1b C81S, C225S, C278S, S347D (Homo sapiens; C225S/C278S/C81S/S347D)
Km [3]: 3.5 (0.2) μM | kcat [3]: 3.3 s⁻¹

Compound: CC(C)CCC[C@@H](C)[C@H]1CC[C@H]2C3=CC=C4C[C@@H](O)CC[C@]4(C)[C@H]3CC[C@]12C [7-DH, 7-dehydrocholesterol]
α (fraction turnover at saturation), 7-DH ([1]; PAPS 30 μM, 1-HP 100 μM): 0.11 ± 0.02 | Ki [1]: 110 nM | Ki ([1]; PAPS 30 μM, 1-HP 100 μM, noncompetitive partial-inhibition model): 110 ± 7 nM | SULT2B1b substrate [2]: neither of which is a SULT2B1b substrate

Compound: SULT2B1b S347D spin-labeled at residue 21 (Homo sapiens; C225S/C278S/C81S/S21C/S347D)
Km [4]: 4.2 (0.3) μM | kcat [4]: 3.6 s⁻¹

Compound: SULT2B1b, S347D, W98A (Homo sapiens; S347D/W98A)
Km ([5]; other: W98A): 3.6 (0.2) μM

Compound: SULT2B1b S347D spin-labeled at residue 171 (Homo sapiens; C225S/C278S/C81S/S347D/T171C)
Km [6]: 4.1 (0.2) μM | kcat [6]: 3 s⁻¹

Compound: SULT2B1b S347D spin-labeled at residue 247 (Homo sapiens; C225S/C278S/C81S/S247C/S347D)
Km [7]: 3.6 (0.3) μM | kcat [7]: 3.5 s⁻¹

Compound: SULT2B1b, S347D, Y257A (Homo sapiens; S347D/Y257A)
Km ([5]; other: Y257A): 4.0 (0.3) μM

Compound: SULT2B1b, S347D, W13A (Homo sapiens; S347D/W13A)
Km ([5]; other: W13A): 4.2 (0.3) μM

Kd [8]: 380 nM
Compound: Nc1ncnc2c1ncn2[C@@H]1O[C@H](COP(=O)(O)O)[C@@H](OP(=O)(O)O)[C@H]1O [PAP, 3′-phosphoadenosine 5′-phosphate]

Km [9]: 0.37 µM | Km [10]: 0.36 µM | Km [11]: 0.31 µM | increase of PAPS affinity ([8]; at saturating quercetin): 12 fold | koff ([12]; (−) Quc): 3.0 (0.2) s^−1 | kon ([12]; (−) Quc): 8.0 (0.3)^1 μM^−1s^−1 | rate constant for release of PAPS ([12]; absence of quercetin): 3.0 ± 0.2 s⁻¹ | decrease of koff PAPS ([12]; at saturating quercetin): 14 fold | rate constant for PAPS release ([12]; at saturating quercetin): 0.22 ± 0.2 s⁻¹ | Kd ([12]; read-out: Kd PAPS (koff/kon), (−) Quc): 380 nM
Compound: Nc1ncnc2c1ncn2[C@@H]1O[C@H](COP(=O)(O)OS(=O)(=O)O)[C@@H](OP(=O)(O)O)[C@H]1O [PAPS, 3′-phosphoadenosine 5′-phosphosulfate]

Compound: SULT2B1b S347D (Homo sapiens; S347D)
Km ([5]; other: WT): 3.8 (0.3) μM | kcat ([5]; other: WT): 3.4 s⁻¹
